IDH1 mut inh – inhibitors of human IDH1 R132H; O75874; AID 624101; IDH1 R132H reductase, diaphorase/resazurin fluorescence, 60 min; hit rate 0.18% among 70,000; inhibition, % at 10 µM; in the data active means inhibition above about 34%; inconclusive means no clear call, values can overlap the other calls; inactive means below about 11%
Pf Dd2 inh – P. falciparum Dd2 growth inhibition; SYBR Green, 72 h; hits give low values; activity change, % at 10 µM; hit rate 2.3% among 94,000; in the data active means activity change below about -80%; inconclusive means no clear call, values can overlap the other calls
T cruzi growth-1 – inhibitors of T. cruzi proliferation; AID 624255; inhibition, % at 8.34 µM; T. cruzi beta-gal in NIH3T3, GalScreen luminescence, 90 h; hit rate 5.9% among 77,000;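 active means mean inhibition above about 93%, with at least 55% of replicates each passing it, limit read from the data, passing the limit was not always enough; inconclusive means only one of those two conditions holds; inactive means neither condition holds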
GASC1 inh – KDM4C (human) demethylase inhibition. Q9H3R0. GST-KDM4C 2-372, H3K9me3 peptide, LANCE TR-FRET. inhibition, % at 12.5 µM. hit rate 0.15% among 96,000;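 active means mean replicate inhibition above about 25%, with at least 55% of replicates also reaching it, limit read from the data, passing the limit was not always enough; inconclusive means only one of those two conditions met; inactive means neither condition met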
Target sequence (Q9H3R0 2-372 limits assumed): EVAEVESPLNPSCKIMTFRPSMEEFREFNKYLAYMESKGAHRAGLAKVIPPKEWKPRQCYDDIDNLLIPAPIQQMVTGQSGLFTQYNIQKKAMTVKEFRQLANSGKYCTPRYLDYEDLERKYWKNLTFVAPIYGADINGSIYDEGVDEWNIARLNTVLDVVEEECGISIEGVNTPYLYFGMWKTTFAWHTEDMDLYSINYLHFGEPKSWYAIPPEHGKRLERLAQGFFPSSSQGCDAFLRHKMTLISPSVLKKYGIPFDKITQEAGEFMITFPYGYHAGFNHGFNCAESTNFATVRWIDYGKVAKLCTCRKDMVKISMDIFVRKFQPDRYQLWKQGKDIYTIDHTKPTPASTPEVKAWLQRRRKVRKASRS
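Assay system: GST-GASC-1 enzyme fragment 2-372 | Amount: 10 nM enzyme | Medium: HEPES buffer, pH 7.5, plus ascorbate | Reagent: H3K9me3 peptide substrate, Fe(II), 2-oxoglutarate | Doses: Single-point compound screen | Incubation: 30 min demethylation and 1 h detection at room temperature | Measured by: LANCE TR-FRET, excitation 340 nm, emissions 618 and 671 nm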
T cruzi growth-2 – inhibitors of T. cruzi proliferation. shares compounds with T cruzi growth-1. T. cruzi beta-gal in NIH3T3, GalScreen luminescence, 90 h. inhibition, % at 8.35 µM. hit rate 72% among 5,600. AID 651739;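 active means mean replicate inhibition above about 95% and at least 55% of replicates individually reaching it, limit read from the data; inconclusive means only one of the two criteria is met; inactive means neither criterion is met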
T cruzi growth-3 – blocks T. cruzi growth in NIH3T3 host cells | shares compounds with T cruzi growth-1 | T. cruzi beta-gal in NIH3T3, GalScreen luminescence, 90 h | inhibition, % at 2.09 µM | hit rate 21% among 5,600 | AID 651740;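 active means mean inhibition above about 95%, with at least 55% of replicates also reaching it, limit read from the data; inconclusive means meets just one of the two conditions; inactive means meets neither condition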
NIH3T3 tox – NIH/3T3 (mouse) viability loss | hit rate 14% among 5,600 | NIH/3T3 viability, CellTiter-Glo ATP luminescence, 90 h | cytotoxicity (signal decrease), % at 8.35 µM | shares compounds with T cruzi growth-1;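 active means mean signal decrease across replicates above about 35% based on untreated-well scatter, with enough replicates individually passing, limit read from the data; inconclusive means no rule stated though some were filed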
3T3 cytotox 2 – kills mouse NIH/3T3 fibroblasts | hit rate 56% among 5,600 | NIH/3T3 viability, CellTiter-Glo ATP luminescence, 90 h | inhibition, % at 24.9 µM | shares compounds with T cruzi growth-1;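 active means mean loss of cell viability signal at or above a set limit, and enough replicates individually reaching it; inconclusive means meets only the mean limit or only the replicate share; inactive means meets neither condition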
Numbers stand for hits; - = inactive; ? = inconclusive; . = no result given. The list is not random: actives were taken first. Their share in the collection is about 5.8%.

SMILES | IDH1 mut inh | Pf Dd2 inh | T cruzi growth-1 | GASC1 inh | T cruzi growth-2 | T cruzi growth-3 | NIH3T3 tox | 3T3 cytotox 2
C[C@@H]1CCCCO[C@H](CN(C)C(=O)Nc2ccc3c(c2)OCO3)[C@H](C)CN([C@@H](C)CO)C(=O)c2cc(NC(=O)Cc3ccccc3)ccc2O1 | - | - | ? | - | ? | - | - | -
C[C@H](CO)N1C[C@H](C)[C@@H](CN(C)C(=O)c2ccc(F)cc2)Oc2cc(C3=CCCCC3)ccc2S1(=O)=O | - | - | ? | - | 110 | - | - | 48
CCCC#Cc1ccc([C@@H]2[C@@H](C#N)N(C(=O)C3CCCCC3)[C@H]2CO)cc1 | . | - | 96.5 | - | - | 106.1 | - | 53.3
COc1ccc(C(=O)CC2(O)C(=O)N(Cc3ccc(C)cc3)c3ccc(Cl)cc32)cc1[N+](=O)[O-] (stereo unspecified) | - | . | . | . | . | . | . | .
CC1(C)COC(CCC/C=N/NC(=O)c2ccc(C(=O)NO)cc2)OC1 | - | . | . | . | . | . | . | .
C[C@@H]1CCCCO[C@H](CN(C)C(=O)c2ccccc2)[C@@H](C)CN([C@H](C)CO)C(=O)c2cc(NC(=O)Nc3ccc(C(F)(F)F)cc3)ccc2O1 | - | - | ? | - | 106 | - | - | 33
Cc1ccc(S(=O)(=O)Nc2ccc3c(c2)C(=O)N([C@H](C)CO)C[C@@H](C)[C@@H](CN(C)S(=O)(=O)c2ccc(C)cc2)OCCCC[C@H](C)O3)cc1 | . | -84 | 103 | - | 112 | ? | - | -
N#C[C@H]1[C@H](c2ccc(C#Cc3cccc(F)c3)cc2)[C@@H](CO)N1C(=O)C1CC1 | . | - | 101.6 | - | 103.8 | - | - | -
C[C@@H]1CCCCO[C@@H](CN(C)C(=O)Nc2ccc(C(F)(F)F)cc2)[C@@H](C)CN([C@H](C)CO)C(=O)c2cc(NC(=O)C3CCCCC3)ccc2O1 | - | - | 101 | - | 107 | - | - | -
O=C(C1CC1)N1CCCCN2[C@@H](CO)[C@H](c3ccc(C#CC4(O)CCCC4)cc3)[C@@H]2C1 | . | - | - | . | . | . | . | .
COc1ccc2c3c(n(C)c2c1)[C@H](CO)N(Cc1ccc(Cl)cc1)CC31CN(CC2CC2)C1 | . | - | . | - | . | . | . | .
CN1c2ccc(C#Cc3cccc(F)c3)cc2[C@H]2[C@H](CCN2S(=O)(=O)c2ccccc2F)[C@@H]1CO | . | - | - | - | . | . | . | .
C[C@@H]1CN([C@H](C)CO)C(=O)c2cc(NC(=O)Nc3ccc4c(c3)OCO4)ccc2O[C@@H](C)CCCCO[C@H]1CN(C)S(=O)(=O)c1ccc(Cl)cc1 | - | - | 101.0 | - | 108.5 | - | - | -
C[C@@H]1CN([C@@H](C)CO)S(=O)(=O)c2ccc(Br)cc2O[C@H]1CN(C)Cc1ccccc1F | . | - | . | - | . | . | . | .
C[C@H]1CN([C@@H](C)CO)S(=O)(=O)c2ccc(C#CC3CCCC3)cc2O[C@@H]1CN(C)C | - | - | 100 | - | 105 | - | - | 104
O=C(CC1NCCNC1=O)Nc1ccccc1Cl (stereo unspecified) | - | . | . | . | . | . | . | .
Cc1cccc(-n2c(SCC(=O)c3ccccc3)nnc2-c2ccncc2)c1C | - | . | . | . | . | . | . | .
N#C[C@H]1[C@H](c2ccc(C#CC3CCCCC3)cc2)[C@H](CO)N1C(=O)Nc1ccc(F)cc1 | . | - | . | - | . | . | . | .
CCN(C[C@@H]1[C@@H](c2ccc(-c3ccccc3)cc2)[C@H](CO)N1C(C)=O)C(C)=O | . | - | ? | - | - | - | - | -
CS(=O)(=O)N(CC(=O)Nc1ccc(I)cc1)c1cccc2ccccc12 | - | . | . | . | . | . | . | .
O=C([C@H]1[C@H](CO)[C@H]2Cn3c(ccc(-c4cccc(F)c4)c3=O)[C@H]2N1Cc1cocn1)N1CCCCC1 | . | - | ? | - | - | - | - | 24
CO[C@H]1CN(C)C(=O)c2ccc(NC(=O)C3CC3)cc2OC[C@H](C)N(C(=O)c2cccnc2)C[C@H]1C | - | - | - | - | . | . | . | .
C[C@H]1CN([C@@H](C)CO)S(=O)(=O)c2ccc(-c3ccccc3)cc2O[C@H]1CN(C)S(=O)(=O)c1ccccc1F | - | - | 119 | - | 103 | 103 | - | 46
CC(C)(C)c1ccc(OCC(=O)Nc2ccccc2C(N)=O)c(Br)c1 | - | . | . | . | . | . | . | .
COc1cccc(CNC(=O)[C@@H]2[C@@H](CO)[C@@H]3Cn4c(ccc(C5=CCCC5)c4=O)[C@@H]3N2CC2CC2)c1 | . | - | - | - | . | . | . | .

Assay outcomes from PubChem BioAssay.
